The results in this text go back to ChEMBL document CHEMBL1130046, “Modulation of melphalan resistance in glioma cells with a peripheral benzodiazepine receptor ligand-melphalan conjugate” (J Med Chem, 1997).

In experiment [1] the test system is C6. Description: The compound was tested for cytotoxicity against C6 (Rat) Glioma cell lines. Type of experiment: functional, cell-based. A digest of the protocol: (§1)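 Adherent cells seeded in their usual medium and allowed to attach overnight at 37 °C. Drugs added fresh, melphalan in saline and others in ethanol (≤1% of well volume), then 48 h at 37 °C. SRB read-out: TCA fixation, SRB staining, dye taken up in 10 mM Tris, absorbance 560 nm. Growth expressed as % of control and IC50 calculated; two or three experiments. C6-MR selected by weekly 24 h melphalan steps starting at 10 µM. DAOY MR kept under 70-78 µM melphalan for 24 h every third passage.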

Experiment [2] has as its target T1, Translocator protein (Rattus norvegicus, UniProt P16257). Briefly: The compound was tested for binding affinity against PBR(peripheral benzodiazepine receptor) in normal rat brain homogenate. It counts as tissue-based. Summed up:
(§2)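 Competitive displacement of [3H]Ro 5-4864 (1 nM final, 86.9 Ci/mmol) on rat whole-brain homogenate (~200 µg protein, 50 mM Tris-HCl pH 7.4) or C6/RG-2 cell homogenate (4 µg protein, 50 mM Tris-citrate pH 7.4). Incubation 60 min at 0-4 °C, duplicate tubes. Nonspecific binding with 10 µM PK-11195. Bound ligand collected by glass-fibre filtration, counted by scintillation, fitted by nonlinear regression.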

The subject of experiment [3] is Daoy. Description: The compound was tested for cytotoxicity against DAOY (human) Glioma cell lines. It counts as functional, cell-based. Summed up:
as §1

Experiment [4] relates to D341 cell line. Description: The compound was tested for cytotoxicity against D341 MR (human) Glioma cell lines. Type of experiment: functional, cell-based.
The test system of experiment [5] is D341 cell line. Description: The compound was tested for cytotoxicity against D341 (human) Glioma cell lines. It counts as functional, cell-based.
Experiment [6] relates to D283 Med. Description: The compound was tested for cytotoxicity against D283 MR (human) Glioma cell lines. Type of experiment: functional, cell-based.
The subject of experiment [7] is D283 Med. Description: The compound was tested for cytotoxicity against D283 (human) Glioma cell lines. Type of experiment: functional, cell-based.
Experiment [8] has as its system RG2. Description: The compound was tested for cytotoxicity against RG-2 (Rat) Glioma cell lines. It counts as functional, cell-based. Summed up: as §1
For experiment [9], the system named is SF-126. Briefly: The compound was tested for cytotoxicity against SF-126 (human) Glioma cell lines. Type of experiment: functional, cell-based. A digest of the protocol:
as §1

In experiment [10] the test system is SF-188. Briefly: The compound was tested for cytotoxicity against SF-188 (human) Glioma cell lines. Type of experiment: functional, cell-based. A digest of the protocol: as §1
The test system of experiment [11] is Daoy. Briefly: The compound was tested for cytotoxicity against DAOY MR (human) Glioma cell lines. It counts as functional, cell-based. Summed up:
as §1

Experiment [12] has as its target Translocator protein (Rattus norvegicus) (UniProt P16257). Description: Benzodiazepine receptor density in rat C6 glioma cells. It counts as cell-based. A digest of the protocol:
as §2

For experiment [13] the target is unchanged. Briefly: Benzodiazepine receptor density in rat RG-2 glioma cells. Type of experiment: cell-based. The following applies: RG2. A digest of the protocol:
as §2

Experiment [14] has the same target. Briefly: Benzodiazepine receptor density in normal rat brain homogenate. It counts as tissue-based. Summed up: as §2
Experiment [15] deals with C6. Briefly: The compound was tested for cytotoxicity against C6-MR (Rat) Glioma cell lines. It counts as functional, cell-based. Summed up:
as §1

The target in experiment [16] is T1, Translocator protein. Description: Binding affinity for PBR (peripheral benzodiazepine receptor) in rat C6 glioma cells. It counts as cell-based. A digest of the protocol:
as §2

Experiment [17] concerns the target T1, Translocator protein. Description: Binding affinity for PBR (peripheral benzodiazepine receptor) in rat RG-2 glioma cells. Type of experiment: cell-based, RG2. A digest of the protocol: as §2
In experiment [18] the test system is Daoy. Description: Glutathione (GSH) Concentrations DAOY MR cell line in Human Medulloblastoma Cells. It counts as functional.
Experiment [19] deals with Daoy. Briefly: Glutathione S-Transferase (GST) Activity against DAOY MR cell line in Human Medulloblastoma Cells. It counts as functional.
Experiment [20] has as its system Daoy. Description: Glutathione (GSH) Concentrations DAOY cell line in Human Medulloblastoma Cells. Type of experiment: functional.
Experiment [21] has as its system Daoy. Briefly: Glutathione S-Transferase (GST) Activity against DAOY cell line in Human Medulloblastoma Cells. It counts as functional.
Experiment [22] concerns Daoy. Description: The compound was tested for cytotoxicity against DAOY(human) […] cell lines. Type of experiment: functional, cell-based. Summed up: as §1
For experiment [23], the system named is D283 Med. Briefly: Glutathione (GSH) Concentrations D 283 MR cell line in Human Medulloblastoma Cells. Type of experiment: functional.
For experiment [24], the system named is D341 cell line. Description: Glutathione (GSH) Concentrations D341 cell line in Human Medulloblastoma Cells. It counts as functional.
Experiment [25] concerns D341 cell line. Description: Glutathione S-Transferase (GST) Activity against D 341cell line in Human Medulloblastoma Cells. It counts as functional.
For experiment [26], the system named is D283 Med. Briefly: Glutathione S-Transferase (GST) Activity against D 283 MR cell line in Human Medulloblastoma Cells. It counts as functional.
Experiment [27] deals with D283 Med. Briefly: Glutathione (GSH) Concentrations D 283 cell line in Human Medulloblastoma Cells. Type of experiment: functional.
Experiment [28] concerns D283 Med. Description: Glutathione S-Transferase (GST) Activity against D283 cell line in Human Medulloblastoma Cells. It counts as functional.
Experiment [29] deals with D341 cell line. Description: Glutathione (GSH) Concentrations D341 MR cell line in Human Medulloblastoma Cells. Type of experiment: functional.
In experiment [30] the test system is D341 cell line. Briefly: Glutathione S-Transferase (GST) Activity against D341 MR cell line in Human Medulloblastoma Cells. It counts as functional.

Translocator protein (Rattus norvegicus), sequence (P16257 whole entry, looked up): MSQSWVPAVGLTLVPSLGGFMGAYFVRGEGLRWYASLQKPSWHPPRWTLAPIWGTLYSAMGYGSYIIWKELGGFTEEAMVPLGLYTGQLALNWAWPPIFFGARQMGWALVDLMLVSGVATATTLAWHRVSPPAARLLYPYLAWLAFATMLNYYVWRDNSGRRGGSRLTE
T1 sequence (P16257 whole entry, looked up): as above

By IC50 is commonly meant the midpoint of a concentration-inhibition curve. On to `O=C1CN=C(c2ccccc2)c2cc(Cl)ccc2N1` [NORDAZEPAM], for which the concentration for half-maximal inhibition (IC50) in [1] was over 200 µM; in experiment [2] it was 520 µM; in experiment [3], over 200 µM; in [4], over 200 µM; in [5], over 200 µM; in experiment [6] it was over 200 µM. Besides, the 50% inhibitory concentration (IC50) in [7] was over 200 µM; in experiment [8], over 200 µM; in experiment [9], over 100 µM; in experiment [10], over 100 µM; in experiment [11], over 200 µM.
On to `CN1C(=O)CN=C(c2ccc(Cl)cc2)c2cc(Cl)ccc21` [RO-54864], for which the IC50 in experiment [1] is over 200 µM; in [8] it was over 100 µM; in [9] it was over 100 µM; in experiment [10] it was 138 µM. In addition, the Bmax (pM (mg of protein)-1) turned out to be 22 in [12], 33 in experiment [13] and 0.29 in experiment [14].
For the molecule `CCOC(=O)[C@@H](Cc1ccc(N(CCCl)CCCl)cc1)NC(=O)CCCN1C(=O)CN=C(c2ccccc2)c2cc(Cl)ccc21`, the IC50 in [1] was found to be 43.4 µM; in experiment [15], 74.4 µM; in experiment [16], 289 µM; in experiment [17] it was 390 µM; in experiment [2], 327 µM; in experiment [22] it was 40 µM. Also, the half-inhibitory concentration (IC50) in [4] was 32.8 µM; in experiment [5], 25 µM; in experiment [6], 25 µM; in [7], 72.3 µM; in experiment [8] it was 34.3 µM; in [9], 21 µM. The values for the 50% inhibitory concentration (IC50) in experiment [10] and in experiment [11] were 17.3 µM and 29.3 µM, respectively. Besides, the GSH in experiment [18] worked out at 10.8 µM/g; in experiment [20] it was 11.4 µM/g; in experiment [23], 50.7 µM/g; in experiment [24], 17.5 µM/g; in experiment [27], 18.4 µM/g; in experiment [29], 33.2 µM/g. For the same molecule, the GST activity in experiment [19] is reported as 84 nM min-1 (mg of protein)-1; in experiment [21] it was 88.7 nM min-1 (mg of protein)-1; in [25] it was 212.6 nM min-1 (mg of protein)-1; in [26], 417.3 nM min-1 (mg of protein)-1; in experiment [28] it was 150.6 nM min-1 (mg of protein)-1; in experiment [30], 327.9 nM min-1 (mg of protein)-1.
As for `N[C@@H](Cc1ccc(N(CCCl)CCCl)cc1)C(=O)O`, the 50% inhibitory concentration (IC50) in [1] was 11 µM; in experiment [15], 74.9 µM; in experiment [4], 52.4 µM; in experiment [5], 12.4 µM; in experiment [7] it was 6.8 µM; in experiment [8] it was 15.2 µM. Further, the 50% inhibitory concentration (IC50) was found to be 103 µM in experiment [9], 35.4 µM in experiment [10] and 140 µM in [11].
